In BindingDB's records for doi:10.1021/acs.jmedchem.7b00861 (Leiden University, 2017) one finds IC50 and Ki data, which are given here for 13 molecules.

Each structure is given as a SMILES string. Several values for one entry are separate records, joined by “and”; a condition that tells them apart may be missing. Equal values may be shown once.

The target in assay [1] is T1, Cannabinoid receptor 1 (Homo sapiens, UniProt P21554). Description: Antagonist activity at recombinant human CB1 receptor expressed in HEK293 cell membranes assessed as inhibition of CP55940-induced [35S]GTPgammaS binding preincubated for 1 hr followed by CP55940 addition and subsequent incubation with [35S]GTPgammaS measured after 30 mins by scintillation spectrometry. A digest of the protocol: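 Antagonism was measured by [35S]GTPγS binding at 30 °C on membranes of HEK-293 cells stably expressing recombinant human CB1.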
T1 sequence (P21554 whole entry): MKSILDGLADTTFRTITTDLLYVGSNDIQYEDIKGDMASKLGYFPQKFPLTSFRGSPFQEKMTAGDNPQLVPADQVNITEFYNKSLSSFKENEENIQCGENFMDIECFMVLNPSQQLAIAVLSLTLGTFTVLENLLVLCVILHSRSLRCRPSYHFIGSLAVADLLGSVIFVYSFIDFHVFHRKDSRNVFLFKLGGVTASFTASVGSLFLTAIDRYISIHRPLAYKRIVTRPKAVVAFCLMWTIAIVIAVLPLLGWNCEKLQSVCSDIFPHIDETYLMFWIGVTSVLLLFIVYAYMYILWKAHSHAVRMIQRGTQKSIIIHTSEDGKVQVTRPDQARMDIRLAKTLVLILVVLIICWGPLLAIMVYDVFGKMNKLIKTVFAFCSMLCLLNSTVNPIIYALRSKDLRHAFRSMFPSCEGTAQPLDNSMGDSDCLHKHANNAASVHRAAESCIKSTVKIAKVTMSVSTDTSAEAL

For assay [2], the target named is T1, Cannabinoid receptor 1. Description: Displacement of [3H]CP55940 from recombinant human CB1 receptor expressed in beta-galactosidase expressing CHOK1 cell membranes after 60 mins by scintillation spectrometry.

On to `Cc1c(C(=O)N[C@@H]2CCCC[C@@H]2O)nc(-c2ccc(Cl)cc2Cl)n1-c1ccc(OS(=O)(=O)CCC(F)(F)F)cc1`, for which the IC50 on Cannabinoid receptor 1 [1] was 1.58 nM. For the molecule `Cc1c(C(=O)N[C@@H]2CCCC[C@@H]2N(C)C)nc(-c2ccc(Cl)cc2Cl)n1-c1ccc(OS(=O)(=O)CCC(F)(F)F)cc1`, at Cannabinoid receptor 1 [1], the IC50 is 79 nM and 83 nM. Also, on Cannabinoid receptor 1 [2], the Ki was found to be 2.5 nM. With `Cc1c(C(=O)NN2CCCCC2)nc(-c2ccc(Cl)cc2Cl)n1-c1ccc(OCCC(F)(F)F)cc1`, the IC50 on Cannabinoid receptor 1 [1] worked out at 5.01 nM. Further, the Ki on Cannabinoid receptor 1 [2] was determined as 0.794 nM. Consider `Cc1c(C(=O)NN2CCCCC2)nc(-c2ccc(Cl)cc2Cl)n1-c1ccc(OCCCC(F)(F)F)cc1`, for which, at Cannabinoid receptor 1 [2], the inhibitory constant (Ki) was determined as 0.2 nM.

As for `CCCCS(=O)(=O)Oc1ccc(-n2c(-c3ccc(Cl)cc3Cl)nc(C(=O)NN3CCCCC3)c2C)cc1`, the Ki at Cannabinoid receptor 1 [2] came out at 0.126 nM.

Consider `Cc1c(C(=O)NN2CCCCC2)nc(-c2ccc(Cl)cc2Cl)n1-c1ccc(OS(=O)(=O)CCCC(F)(F)F)cc1`, for which the Ki on Cannabinoid receptor 1 [2] was determined as 0.1 nM. Take `Cc1c(C(=O)N[C@H]2CCC[C@H](O)C2)nc(-c2ccc(Cl)cc2Cl)n1-c1ccc(OS(=O)(=O)CCC(F)(F)F)cc1`: the IC50 on Cannabinoid receptor 1 [1] was 1.26 nM.

`Cc1c(C(=O)N[C@@H]2CCCC[C@H]2O)nc(-c2ccc(Cl)cc2Cl)n1-c1ccc(OS(=O)(=O)CCC(F)(F)F)cc1`: the Ki at Cannabinoid receptor 1 [2] is 0.2 nM. Take `Cc1c(C(=O)N[C@H]2CCCC[C@H]2N)nc(-c2ccc(Cl)cc2Cl)n1-c1ccc(OS(=O)(=O)CCC(F)(F)F)cc1`: at Cannabinoid receptor 1 [1], the IC50 was determined as 6.3 nM. On Cannabinoid receptor 1 [2], the Ki stood at 0.316 nM. Turning to `Cc1c(C(=O)Nc2ccc(F)nc2)nc(-c2ccc(Cl)cc2Cl)n1-c1ccc(OS(=O)(=O)CCC(F)(F)F)cc1`, the inhibitory constant (Ki) at Cannabinoid receptor 1 [2] turned out to be 0.1 nM. Same read-out and setting: the figure for `Cc1c(C(=O)Nc2ccc(C(F)(F)F)cn2)nc(-c2ccc(Cl)cc2Cl)n1-c1ccc(OS(=O)(=O)CCC(F)(F)F)cc1` is 0.126 nM. For `Cc1c(C(=O)NN2CCCCC2)nc(-c2ccc(Cl)cc2Cl)n1-c1ccc(OS(=O)(=O)CCC(C)(C)C)cc1`, the IC50 at Cannabinoid receptor 1 [1] is 2 nM. Moreover, at Cannabinoid receptor 1 [2], the Ki was found to be 0.501 nM.

For `Cc1c(C(=O)NN2CCCCC2)nc(-c2ccc(Cl)cc2Cl)n1-c1ccc(OS(=O)(=O)CCC(F)(F)F)cc1`, the Ki at Cannabinoid receptor 1 [2] turned out to be 0.126 nM.
